This is an account of results in paper PMC3254186 (Frontiers in Pharmacology, 2011).

What all share (assay type): cell-based
One assay deals with T1, Kir3.1/3.2 (Homo sapiens, UniProt P48051+P48549).
T1 sequence (P48549 1-501): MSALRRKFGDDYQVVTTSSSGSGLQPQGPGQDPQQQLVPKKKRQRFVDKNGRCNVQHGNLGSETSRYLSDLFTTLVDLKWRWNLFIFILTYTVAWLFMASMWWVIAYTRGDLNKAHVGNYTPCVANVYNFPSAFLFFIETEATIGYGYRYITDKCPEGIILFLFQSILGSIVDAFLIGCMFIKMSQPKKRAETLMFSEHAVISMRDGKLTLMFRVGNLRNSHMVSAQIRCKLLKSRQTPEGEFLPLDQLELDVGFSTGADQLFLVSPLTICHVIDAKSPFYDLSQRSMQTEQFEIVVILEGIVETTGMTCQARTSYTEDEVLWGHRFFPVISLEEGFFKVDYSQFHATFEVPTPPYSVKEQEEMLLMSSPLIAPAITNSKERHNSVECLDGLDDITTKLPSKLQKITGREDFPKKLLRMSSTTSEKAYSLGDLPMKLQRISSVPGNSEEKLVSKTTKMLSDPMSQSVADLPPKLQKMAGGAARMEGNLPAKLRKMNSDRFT
T1 sequence (P48051 1-423): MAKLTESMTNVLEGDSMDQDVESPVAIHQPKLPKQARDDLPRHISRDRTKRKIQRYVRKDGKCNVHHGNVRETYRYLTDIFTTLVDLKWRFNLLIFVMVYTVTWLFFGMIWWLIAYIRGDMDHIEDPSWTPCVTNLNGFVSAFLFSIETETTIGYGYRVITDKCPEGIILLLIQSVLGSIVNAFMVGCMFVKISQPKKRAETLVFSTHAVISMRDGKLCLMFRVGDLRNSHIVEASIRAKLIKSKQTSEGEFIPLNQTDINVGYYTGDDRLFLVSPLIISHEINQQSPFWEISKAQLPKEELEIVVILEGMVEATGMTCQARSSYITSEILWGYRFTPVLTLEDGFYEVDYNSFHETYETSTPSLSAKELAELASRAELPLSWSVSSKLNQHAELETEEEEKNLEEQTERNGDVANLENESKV
The assay is described as follows: Two-electrode voltage clamp in Xenopus oocytes, Kir3.1/3.2. An outline of the steps:
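Xenopus oocytes were injected with Kir3.1/3.2 or Kir3.1/3.4 cRNA and voltage-clamped with two electrodes at 20–23°C, with current at −80 mV followed over time. The bath was switched from K+-free to 90 mM K+ to activate the channel. Test compound in 90K was applied continuously at graded concentrations, then 2 mM Ba2+ was added. A final 0K switch measured leak. Time constant derived (n = 6 at 25 μM). Percent inhibition n = 4–6.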

A further assay deals with T2, Kir2.1 (Homo sapiens, UniProt P63252).
T2 sequence (P63252 1-427): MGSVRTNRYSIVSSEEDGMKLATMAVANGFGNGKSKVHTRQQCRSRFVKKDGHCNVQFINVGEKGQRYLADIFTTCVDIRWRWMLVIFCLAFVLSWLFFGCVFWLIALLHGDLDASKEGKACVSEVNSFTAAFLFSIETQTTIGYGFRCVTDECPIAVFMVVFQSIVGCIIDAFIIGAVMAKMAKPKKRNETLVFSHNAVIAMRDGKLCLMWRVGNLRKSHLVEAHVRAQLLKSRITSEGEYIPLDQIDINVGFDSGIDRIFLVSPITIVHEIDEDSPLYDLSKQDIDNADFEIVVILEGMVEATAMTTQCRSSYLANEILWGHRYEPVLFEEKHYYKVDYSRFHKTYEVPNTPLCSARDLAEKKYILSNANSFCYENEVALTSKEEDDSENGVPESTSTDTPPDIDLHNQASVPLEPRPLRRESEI
The assay is described as follows: Two-electrode voltage clamp in Xenopus oocytes, Kir2.1. An outline of the steps: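 Stage V–VI Xenopus oocytes were defolliculated with 1 mg/mL collagenase and injected with 0.5–10 ng cRNA. They were kept at 16°C in modified L-15 for 24–72 h. Two-electrode voltage clamp at 20–23°C: held at −75 mV and stepped to −120 mV for 200 ms every 5 s, with current at −120 mV tracked over time. Test compound (50 μM) was perfused, then 2 mM Ba2+. Time constant of inhibition derived.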

The target in another assay is T3, Kir3.1/3.2 (GIRK) (Homo sapiens, UniProt P48051+P48549).
T3 sequence (P48549 1-501): T1 sequence (P48549 1-501)
T3 sequence (P48051 1-423): T1 sequence (P48051 1-423)
Kind of assay: Whole-cell patch clamp, Kir3.1/3.2 in transfected HEK-293 cells. An outline of the steps:
(§1)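 HEK-293 cells were transiently co-transfected with channel plus an EGFP marker (Lipofectamine). Pipette: 135 mM KCl, 2 mM MgCl2, 1 mM EGTA, 10 mM HEPES, 2 mM Na2ATP, pH 7.3. Bath: 135 mM NaCl, 5 mM KCl, pH 7.4; some runs used 50 mM KCl. Held at −75 mV and ramped −120 to 120 mV every 5 s, at 20–23°C. Test compound was bath-applied for 2–10 min, then 2 mM BaCl2. CRC n = 4–7. τ taken from the time course.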

For a further assay, the target named is T4, wild type Kir7.1 (Homo sapiens, UniProt O60928).
T4 sequence (O60928 1-360): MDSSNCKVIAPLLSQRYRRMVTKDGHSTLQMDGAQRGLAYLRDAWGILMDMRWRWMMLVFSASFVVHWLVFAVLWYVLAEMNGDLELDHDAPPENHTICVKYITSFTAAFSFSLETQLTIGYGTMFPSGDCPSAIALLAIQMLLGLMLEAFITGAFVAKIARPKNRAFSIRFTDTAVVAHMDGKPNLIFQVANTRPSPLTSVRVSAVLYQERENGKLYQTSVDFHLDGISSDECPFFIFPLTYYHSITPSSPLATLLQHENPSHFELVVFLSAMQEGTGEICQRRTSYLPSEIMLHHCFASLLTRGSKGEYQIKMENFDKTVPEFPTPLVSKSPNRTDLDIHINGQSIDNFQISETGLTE
Kind of assay: Whole-cell patch clamp, wild type Kir7.1 in transfected HEK-293 cells. Summed up:
as §1

`Cc1ccc(OCC(O)Cn2c(=N)n(Cc3ccccc3)c3ccccc32)cc1` (centres unmarked) [Compound 1, 1-(3-benzyl-2-imino-2,3-dihydro-1H-benzo[d]imidazol-1-yl)-3-(p-tolyloxy)propan-2-ol]: the IC50 on Kir3.1/3.2 is ~10000 nM; against Kir3.1/3.2 (GIRK), 1300 nM; at wild type Kir7.1 (IC50 Kir7.1, whole-cell patch clamp, wild type Kir7.1, HEK-293), ~1000 nM. For the same compound, the “time constant (τ) for inhibition of Kir3.1/3.2 currents” value on Kir3.1/3.2 (TEVC oocytes, 25 μM, mean ± SEM, n = 6) worked out at 28 ± 4 s. Also, the inhibition at 10 µM on Kir3.1/3.2 (read-out: inhibition of GIRK current (Kir3.1/3.2)) was ~50%. Besides, the “time constant (τ) of Kir2.1 inhibition” value on Kir2.1 (TEVC oocytes, 50 μM, n = 4) is reported as 735 ± 85 s. Moreover, the inhibition at 50 µM at Kir2.1 (read-out: inhibition of Kir2.1) came to 30.2 ± 9.4%. On Kir3.1/3.2 (GIRK) (whole-cell patch clamp, HEK-293, 30 μM bath application), the “inhibition of GIRK” value was “near complete inhibition”. Moreover, the “time constant of inhibition of Kir3.1/3.2” value at Kir3.1/3.2 (GIRK) (whole-cell patch clamp, HEK-293, 30 μM, mean ± SEM, n = 5) is reported as 16 ± 1 s. In addition, the “effect on wild type Kir7.1 activity” value at wild type Kir7.1 (whole-cell patch clamp, 10 μM, n = 4) is recorded as “near complete inhibition”. The “time constant for inhibition of Kir7.1” value on wild type Kir7.1 (whole-cell patch clamp, 30 μM, mean ± SEM, n = 4) is recorded as 14 ± 2 s.
